Source: ChEMBL document CHEMBL1155469, “Peptide nucleic acids conjugated to short basic peptides show improved pharmacokinetics and antisense activity in adipose tissue” (J Med Chem, 2010)
Active and inactive are the calls of the source. The rule behind the calls is not given here.

Tests used:
Mus musculus [1] = experiment: Toxicity in Balb/C mouse assessed as change in serum ALT levels at 10 to 40 mg/kg, ip administered thrice a week for 2 weeks measured 48 hrs after last dose; type: organism-based; parameters: dose 10-40 mg/kg, route intraperitoneal; conditions: in vivo
Outline: (§1)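 Male Balb/c mice, 6–8 wk, n=4/group, received compound i.p. in PBS (10 ul/g) 3x/wk for 2 wk. Body weight was monitored throughout. At 48 h after the last dose, mice were anesthetized with isoflurane and bled by cardiac puncture. Serum AST, ALT, BUN, bilirubin, glucose and triglycerides were compared with the saline group. ALT rise below 2x normal was counted as absent.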

Mus musculus [2] = experiment: Toxicity in Balb/C mouse assessed as change in blood urea nitrogen levels at 10 to 40 mg/kg, ip administered thrice a week for 2 weeks measured 48 hrs after last dose; type: organism-based; parameters: dose 10-40 mg/kg, route intraperitoneal; conditions: in vivo; outline: as §1
Mus musculus [3] = experiment: Inhibition of PTEN expression in Balb/C mouse kidney assessed as upregulation of isoform lacking exon at 40 mg/kg, ip administered thrice a week for 2 weeks measured 48 hrs after last dose […]; type: functional; parameters: scale not given: the % may be the effect or the level left; conditions: route intraperitoneal
Mus musculus [4] = experiment: Acute toxicity in Balb/C mouse assessed as change in serum chemistry at 37 mg/kg, ip administered thrice a week for 2 weeks measured 48 hrs after last dose; type: organism-based; parameters: dose 37 mg/kg, route intraperitoneal; conditions: in vivo
Outline: (§2)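 Male Balb/c mice aged 6–8 weeks, n=4 per group, dosed i.p. with compound suspended in PBS and filter sterilized, 10 ul/g body weight. Body weight tracked throughout the live phase. Under isoflurane anaesthesia, terminal cardiac-puncture bleed; serum taken for transaminases and other chemistries. Sacrifice by cervical dislocation 48 h after last dose, with liver and spleen weighed at necropsy. Kidneys examined by histopathology.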

Mus musculus [5] = experiment: Acute toxicity in Balb/C mouse assessed as change in body weight at 37 mg/kg, ip administered thrice a week for 2 weeks measured 48 hrs after last dose; type: organism-based; parameters: dose 37 mg/kg, route intraperitoneal; conditions: in vivo; outline: as §2
Mus musculus [6] = experiment: Toxicity in Balb/C mouse assessed as increase in spleen weight at 40 mg/kg, ip administered thrice a week for 2 weeks measured 48 hrs after last dose; type: organism-based; parameters: dose 40 mg/kg, route intraperitoneal; conditions: in vivo
Outline: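 Male Balb/c mice, 6–8 wk, n=4/group, were dosed i.p. in PBS 3x/wk for 2 wk at 40 mg/kg. They were killed by cervical dislocation 48 h after the last dose. Spleen weight was taken at necropsy and compared with the saline-treated group.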

Mus musculus [7] = experiment: Acute toxicity in Balb/C mouse assessed as change in organ weight at 25 mg/kg, ip administered BID for 5 days measured 48 hrs after last dose; type: organism-based; parameters: dose 25 mg/kg, route intraperitoneal; conditions: in vivo; outline: as §2
Mus musculus [8] = experiment: Acute toxicity in Balb/C mouse assessed as change in organ weight at 37 mg/kg, ip administered thrice a week for 2 weeks measured 48 hrs after last dose; type: organism-based; parameters: dose 37 mg/kg, route intraperitoneal; conditions: in vivo; outline: as §2
Mus musculus [9] = experiment: Toxicity in Balb/C mouse assessed as change in body weight at 10 to 40 mg/kg, ip administered thrice a week for 2 weeks measured 48 hrs after last dose; type: organism-based; parameters: dose 10-40 mg/kg, route intraperitoneal; conditions: in vivo; outline: as §1
Mus musculus [10] = experiment: Acute toxicity in Balb/C mouse assessed as change in body weight at 25 mg/kg, ip administered BID for 5 days measured 48 hrs after last dose; type: organism-based; parameters: dose 25 mg/kg, route intraperitoneal; conditions: in vivo; outline: as §2
Mus musculus [11] = experiment: Inhibition of PTEN expression in Balb/C mouse kidney assessed as reduction of full length transcript at 40 mg/kg, ip administered thrice a week for 2 weeks measured 48 hrs after last dose […]; type: functional; parameters: scale not given: the % may be the effect or the level left; conditions: route intraperitoneal
Mus musculus [12] = experiment: Acute toxicity in Balb/C mouse assessed as change in serum chemistry at 25 mg/kg, ip administered BID for 5 days measured 48 hrs after last dose; type: organism-based; parameters: dose 25 mg/kg, route intraperitoneal; conditions: in vivo; outline: as §2
Mus musculus [13] = experiment: Toxicity in Balb/C mouse assessed as change in serum bilirubin levels at 10 to 40 mg/kg, ip administered thrice a week for 2 weeks measured 48 hrs after last dose; type: organism-based; parameters: dose 10-40 mg/kg, route intraperitoneal; conditions: in vivo; outline: as §1
Mus musculus [14] = experiment: Toxicity in Balb/C mouse assessed as change in serum triglyceride levels at 10 to 40 mg/kg, ip administered thrice a week for 2 weeks measured 48 hrs after last dose; type: organism-based; parameters: dose 10-40 mg/kg, route intraperitoneal; conditions: in vivo; outline: as §1
Mus musculus [15] = experiment: Inhibition of PTEN expression in ip dosed Balb/C mouse white adipose tissue assessed as upregulation of isoform lacking exon administered thrice a week for 2 weeks measured 48 hrs after last dose […]; type: functional, organism-based
Mus musculus [16] = experiment: Toxicity in Balb/C mouse assessed as change in serum AST levels at 10 to 40 mg/kg, ip administered thrice a week for 2 weeks measured 48 hrs after last dose; type: organism-based; parameters: dose 10-40 mg/kg, route intraperitoneal; conditions: in vivo; outline: as §1
Mus musculus [17] = experiment: Toxicity in Balb/C mouse assessed as change in serum glucose levels at 10 to 40 mg/kg, ip administered thrice a week for 2 weeks measured 48 hrs after last dose; type: organism-based; parameters: dose 10-40 mg/kg, route intraperitoneal; conditions: in vivo; outline: as §1
Mus musculus [18] = experiment: Inhibition of PTEN expression in Balb/C mouse liver at 10 to 40 mg/kg, ip administered thrice a week for 2 weeks measured 48 hrs after last dose by Western blot analysis; type: functional, organism-based
Outline: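 Male Balb/c mice, 6–8 wk, n=4/group, dosed i.p. in PBS 3x/wk for 2 wk and killed 48 h after the last dose. Tissue was homogenized in RIPA buffer with protease inhibitors, and protein was measured by Lowry assay. Lysates were run on 10% PAGE and blotted to PVDF. Blots were probed with rabbit anti-PTEN (1:1000) and HRP anti-rabbit (1:2500), with ECL detection.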

Mus musculus [19] = experiment: Inhibition of PTEN expression in ip dosed Balb/C mouse white adipose tissue assessed as reduction of full length transcript administered thrice a week for 2 weeks measured 48 hrs after last dose […]; type: functional, organism-based

**Q.** How did the Activity (Mus musculus [1]) turn out when `Cc1cn(CC(=O)N(CCNC(=O)CN(CCNC(=O)[C@H](CCCCN)N(CCNC(=O)[C@H](CCCCN)NC(=O)[C@H](CCCCN)NC(=O)[C@H](CCCCN)NC(=O)[C@H](CCCCN)NC(=O)[C@H](CCCCN)NC(=O)[C@H](CCCCN)NC(=O)[C@H](CCCCN)NC(=O)[C@@H](N)CCCCN)C(=O)Cn2cc(C)c(=O)[nH]c2=O)C(=O)Cn2ccc(N)nc2=O)CC(=O)NCCN(CC(=O)NCCN(CC(=O)NCCN(CC(=O)NCCN(CC(=O)NCCN(CC(=O)NCCN(CC(=O)NCCN(CC(=O)NCCN(CC(=O)NCCN(CC(=O)NCCN(CC(=O)NCCN(CC(=O)NCCN(CC(=O)NCCN(CC(=O)N[C@@H](CCCCN)C(N)=O)C(=O)Cn2cnc3c(N)ncnc32)C(=O)Cn2ccc(N)nc2=O)C(=O)Cn2cnc3c(N)ncnc32)C(=O)Cn2cc(C)c(=O)[nH]c2=O)C(=O)Cn2ccc(N)nc2=O)C(=O)Cn2cc(C)c(=O)[nH]c2=O)C(=O)Cn2cnc3c(N)ncnc32)C(=O)Cn2ccc(N)nc2=O)C(=O)Cn2cnc3c(N)ncnc32)C(=O)Cn2ccc(N)nc2=O)C(=O)Cn2cnc3c(=O)[nH]c(N)nc32)C(=O)Cn2cnc3c(N)ncnc32)C(=O)Cn2ccc(N)nc2=O)c(=O)[nH]c1=O` was run?
**A.** Non-toxic

**Q.** And the Activity (Mus musculus [2])?
**A.** Non-toxic

**Q.** And the Activity (Mus musculus [3])?
**A.** 185%

**Q.** And the Activity (Mus musculus [4])?
**A.** Non-toxic

**Q.** What about the Activity (Mus musculus [5]) of the same compound?
**A.** Non-toxic

**Q.** And the Activity (Mus musculus [6])?
**A.** 145%

**Q.** And the Activity (Mus musculus [7])?
**A.** Non-toxic

**Q.** What about the Activity (Mus musculus [8]) of the same compound?
**A.** Non-toxic

**Q.** And the Activity (Mus musculus [9])?
**A.** Non-toxic

**Q.** And the Activity (Mus musculus [10])?
**A.** Non-toxic

**Q.** What about the Activity (Mus musculus [11]) of the same compound?
**A.** 70%

**Q.** And the Activity (Mus musculus [12])?
**A.** Non-toxic

**Q.** What about the Activity (Mus musculus [13]) of the same compound?
**A.** Non-toxic

**Q.** And the Activity (Mus musculus [14])?
**A.** Non-toxic

**Q.** What about the Activity (Mus musculus [15]) of the same compound?
**A.** Dose-dependent effect

**Q.** What about the Activity (Mus musculus [16]) of the same compound?
**A.** Non-toxic

**Q.** And the Activity (Mus musculus [17])?
**A.** Non-toxic

**Q.** What about the inhibition (Mus musculus [18]) of the same compound?
**A.** inactive

**Q.** What about the Activity (Mus musculus [19]) of the same compound?
**A.** Dose-dependent effect
